Assay results: ChEMBL document CHEMBL1828589, “Isoeugenol-based novel potent antioxidants: synthesis and reactivity” (Eur J Med Chem, 2011)

Experiments:
Type in all cases: functional
[1] = Antioxidant activity assessed as inhibition of linoleic acid lipid peroxidation at 100 ug/ml measured after 6 hrs by ferric thiocynate method
Outline: (§1)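 Mitsuda ferric thiocyanate method. Linoleic acid/Tween 20 emulsion in 0.2 M phosphate pH 7.0, mixed with ethanolic compound and buffer. Incubated at 37 °C in the dark and sampled every 6 h. Aliquot taken into 75% ethanol, 30% ammonium thiocyanate and 0.02 M FeCl2 in 3.5% HCl; A500 read after 3 min. Inhibition % = (Ac−As)/Ac×100 against a no-compound control. Triplicates.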

[2] = Antioxidant activity assessed as inhibition of linoleic acid lipid peroxidation at 100 ug/ml measured after 12 hrs by ferric thiocynate method; outline: as §1
[3] = Antioxidant activity assessed as inhibition of linoleic acid lipid peroxidation at 100 ug/ml measured after 18 hrs by ferric thiocynate method; outline: as §1
[4] = Antioxidant activity assessed as inhibition of linoleic acid lipid peroxidation at 100 ug/ml measured after 24 hrs by ferric thiocynate method; outline: as §1
[5] = Antioxidant activity assessed as inhibition of linoleic acid lipid peroxidation at 100 ug/ml measured after 30 hrs by ferric thiocynate method; outline: as §1
[6] = Antioxidant activity assessed as inhibition of linoleic acid lipid peroxidation at 100 ug/ml measured after 36 hrs by ferric thiocynate method; outline: as §1
[7] = system: Radical scavenging activity; assay: Antioxidant activity assessed as residual DPPH radical scavenging activity after 30 mins by spectrophotometric analysis
Outline: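 Compound in ethanol at 10–40 µg/mL (3 mL) mixed with 1 mL of 0.1 mM ethanolic DPPH. Shaken, then left 30 min at room temperature, read at 517 nm. IC50 (µM) is the concentration giving a 50% fall in absorbance, from regression; three repeats.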

[8] = Antioxidant activity assessed as residual ABTS+ radical scavenging activity after 30 mins by spectrophotometric analysis
Outline: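 ABTS radical cation formed from 2 mM ABTS and 2.45 mM potassium persulfate in water, kept dark at room temperature for 12 h. Ethanolic compound at 10–30 µg/mL added to the radical solution. Remaining radical read at 734 nm and converted to concentration by a calibration curve (0.033–0.33 mM). IC50 (µM) by regression; three repeats.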

[9] = Antioxidant activity assessed as superoxide radical scavenging activity after 40 mins by Zhishen's method
Outline: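 Riboflavin (3×10⁻⁵ M), methionine (1×10⁻² M) and NBT (1×10⁻⁴ M) in 0.05 M phosphate pH 7.8. Illuminated 25 °C for 40 min to form formazan; absorbance at 560 nm, with an unilluminated mixture as control. Compounds tested at 10–40 µg/mL. IC50 (µM) by regression; three repeats.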

[10] = Antioxidant activity assessed as ferric to ferrous reduction at 10 ug/ml by FRAP assay
Outline: (§2)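 Oyaizu method, adjusted. Diluted compound in ethanol mixed with 0.2 mol/L phosphate buffer pH 6.6 and 1% K3Fe(CN)6, held 50 °C for 20 min. Then 10% trichloroacetic acid added and spun at 10,000g for 10 min. Upper layer mixed with water and 0.1% FeCl3, absorbance read at 700 nm. Mean ± SD of three replicate assays.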

[11] = Antioxidant activity assessed as ferric to ferrous reduction at 20 ug/ml by FRAP assay; outline: as §2
[12] = Antioxidant activity assessed as ferric to ferrous reduction at 30 ug/ml by FRAP assay; outline: as §2
[13] = Antioxidant activity assessed as ferric to ferrous reduction activity at 40 ug/ml by FRAP assay; outline: as §2

| Structure (SMILES) | IC50 [7] [µM] | IC50 [8] [µM] | IC50 [9] [µM] | inhibition [1] [%] | inhibition [2] [%] | inhibition [3] [%] | inhibition [4] [%] | inhibition [5] [%] | inhibition [6] [%] | Activity [10] | Activity [11] | Activity [12] | Activity [13] |
| --- | --- | --- | --- | --- | --- | --- | --- | --- | --- | --- | --- | --- | --- |
| CCC(c1ccc(O)c(OC)c1)c1ccc(O)cc1O (configuration not stated) | 6.71 | 10.1 | 15.3 | 36 | 75 | 85 | 94 | 97 | 94 | 0.27 | 0.32 | 0.36 | 0.47 |
| CCC(c1ccc(O)c(OC)c1)c1ccccc1O (configuration not stated) | 7.83 | 8.53 | 10.5 | 32 | 75 | 90 | 94 | 97 | 96 | 0.26 | 0.27 | 0.3 | 0.34 |
| C/C=C\c1ccc(O)c(OC)c1 [ISOEUGENOL] | 40.7 | 8.84 | 42.3 | 28 | 42 | 90 | 96 | 91 | 82 | 0.32 | 0.37 | 0.41 | 0.43 |
| Cc1cc(C(C)(C)C)c(O)c(C(C)(C)C)c1 [BUTYLATED HYDROXYTOLUENE] | 11.5 | 10.2 | 28.4 | 47 | 81 | 92 | 97 | 98 | 98 | 0.27 | 0.39 | 0.5 | 0.6 |
| CCC(c1ccc(O)c(OC)c1)c1cccc(C(C)C)c1O (configuration not stated) | 6.3 | 7 | 10.1 | 38 | 78 | 88 | 95 | 97 | 96 | 0.22 | 0.2 | 0.2 | 0.24 |

Second part, led by results:

| IC50 [7] [µM] | IC50 [8] [µM] | IC50 [9] [µM] | Structure (SMILES) | inhibition [1] [%] | inhibition [2] [%] | inhibition [3] [%] | inhibition [4] [%] | inhibition [5] [%] | inhibition [6] [%] | Activity [10] | Activity [11] | Activity [12] | Activity [13] |
| --- | --- | --- | --- | --- | --- | --- | --- | --- | --- | --- | --- | --- | --- |
| 5.8 | 8.28 | 6.61 | CCC(c1ccc(O)c(O)c1)c1ccc(O)c(OC)c1 (configuration not stated) | 37 | 78 | 90 | 96 | 98 | 97 | 0.43 | 0.55 | 0.58 | 0.64 |
| 6.19 | 7.19 | 13.7 | CCOc1cccc(C(CC)c2ccc(O)c(OC)c2)c1O (configuration not stated) | 37 | 77 | 89 | 96 | 97 | 96 | 0.21 | 0.22 | 0.25 | 0.28 |
| 5.84 | 8 | 61.3 | Cc1c(C)c2c(c(C)c1O)CCC(C)(C(=O)O)O2 (configuration not stated) [TROLOX] | 35 | 70 | 87 | 89 | 92 | 86 | 0.23 | 0.38 | 0.56 | 0.72 |
| 5.8 | 8.43 | 6.17 | CCC(c1ccc(O)c(OC)c1)c1cccc(O)c1O (configuration not stated) | 34 | 74 | 90 | 94 | 97 | 96 | 0.49 | 0.54 | 0.58 | 0.73 |
